Source: ChEMBL document CHEMBL1781999, “Lead optimization of aryl and aralkyl amine-based triazolopyrimidine inhibitors of Plasmodium falciparum dihydroorotate dehydrogenase with antimalarial activity in mice” (J Med Chem, 2011)
Calls of active or inactive are those of the source. No cut-off for these calls is given here.

Tests used:
Plasmodium berghei ANKA [1] = assay: Antimalarial activity against Plasmodium berghei ANKA NK65 infected in Swiss Webster mouse assessed as complete cure of animal at 100 mg/kg, po bid measured on day 9 by light microscopic analysis; format: functional, organism-based; set-up: dose 100 mg/kg
[2] = Cmax in Sprague-Dawley rat at 18.6 mg/kg, po by LC-MS analysis; format: ADME, organism-based; set-up: dose 18.6 mg/kg, route oral; conditions: in vivo
Procedure, shortened: (§1)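 Overnight-fasted male Sprague Dawley rats (n=2 per compound) gavaged with an aqueous suspension (DMSO, cellulose, benzyl alcohol, Tween 80 in water); food returned 4 h post-dose. Arterial blood via carotid cannula up to 24 h into heparinized tubes with stabilization cocktail. Plasma acetonitrile-precipitated, LC-MS against blank-plasma standards. AUC by non-compartmental analysis; Cmax read from profiles.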

Rattus norvegicus [3] = assay: Volume of distribution at steady state in Sprague-Dawley rat at 0.9 mg/kg, iv by LC-MS analysis; format: ADME, organism-based; set-up: dose 0.9 mg/kg, route intravenous; conditions: in vivo
Procedure, shortened: (§2)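 Overnight-fasted male Sprague Dawley rats (n=2 per dose). IV dosing was a 10 min jugular infusion in a solution vehicle of DMSO and acid with Captisol or Tween/glucose, depending on compound; oral dosing was by gavage as a suspension.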

Rattus norvegicus [4] = assay: Terminal elimination half life in Sprague-Dawley rat at 0.9 mg/kg, iv by LC-MS analysis; format: ADME, organism-based; set-up: dose 0.9 mg/kg, route intravenous; conditions: in vivo; procedure, shortened: as §2
[5] = AUC (0 to infinity) in Sprague-Dawley rat at 18.6 mg/kg, po by LC-MS analysis; format: ADME, organism-based; set-up: time infinity, dose 18.6 mg/kg, route oral; conditions: plasma; procedure, shortened: as §1
Rattus norvegicus [6] = assay: Terminal elimination half life in Sprague-Dawley rat at 2.9 mg/kg, iv by LC-MS analysis; format: ADME, organism-based; set-up: dose 2.9 mg/kg, route intravenous; conditions: in vivo; procedure, shortened: as §2
Rattus norvegicus [7] = assay: Volume of distribution at steady state in Sprague-Dawley rat at 2.9 mg/kg, iv by LC-MS analysis; format: ADME, organism-based; set-up: dose 2.9 mg/kg, route intravenous; conditions: in vivo; procedure, shortened: as §2
[8] = Terminal elimination half life in Sprague-Dawley rat at 18.6 mg/kg, po by LC-MS analysis; format: ADME, organism-based; set-up: dose 18.6 mg/kg, route oral; conditions: in vivo, read-out: beta t1/2 (converted); procedure, shortened: as §2
[9] = Oral bioavailability in Sprague-Dawley rat at 18.6 mg/kg by LC-MS analysis; format: ADME, organism-based; conditions: in vivo
Procedure, shortened: (§3)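 Overnight-fasted male Sprague Dawley rats, dosed orally by gavage as an aqueous suspension, n=2. Arterial blood taken via carotid cannula up to 24 h; plasma measured by LC-MS. %F = mean dose-normalized oral AUC0-24h versus IV AUC0-24h at the higher IV dose (5 mg/kg or 3 mg/kg, depending on compound); treated as an estimate.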

Rattus norvegicus [10] = assay: Terminal elimination half life in Sprague-Dawley rat at 5.1 mg/kg, iv by LC-MS analysis; format: ADME, organism-based; set-up: dose 5.1 mg/kg, route intravenous; conditions: in vivo; procedure, shortened: as §2
Rattus norvegicus [11] = assay: Volume of distribution at steady state in Sprague-Dawley rat at 1 mg/kg, iv by LC-MS analysis; format: ADME, organism-based; set-up: dose 1 mg/kg, route intravenous; conditions: in vivo; procedure, shortened: as §2
[12] = Antimalarial activity against Plasmodium berghei ANKA NK65 infected in po dosed Swiss Webster mouse assessed as reduction of parasitemia level administered qd for 4 days measured 24 hrs after last dose by light microscopic analysis; format: functional
Rattus norvegicus [13] = assay: AUC (0 to infinity) in Sprague-Dawley rat at 20.1 mg/kg, po by LC-MS analysis; format: ADME, organism-based, Plasma; set-up: time infinity, dose 20.1 mg/kg, route oral; conditions: in vivo; procedure, shortened: as §1
Rattus norvegicus [14] = assay: Cmax in Sprague-Dawley rat at 20.1 mg/kg, po by LC-MS analysis; format: ADME, organism-based; set-up: dose 20.1 mg/kg, route oral; conditions: in vivo; procedure, shortened: as §1
Rattus norvegicus [15] = assay: Volume of distribution at steady state in Sprague-Dawley rat at 5.1 mg/kg, iv by LC-MS analysis; format: ADME, organism-based; set-up: dose 5.1 mg/kg, route intravenous; conditions: in vivo; procedure, shortened: as §2
Rattus norvegicus [16] = assay: Terminal elimination half life in Sprague-Dawley rat at 20.1 mg/kg, po by LC-MS analysis; format: ADME, organism-based; set-up: dose 20.1 mg/kg, route oral; conditions: in vivo; procedure, shortened: as §2
Plasmodium berghei ANKA [17] = assay: Antimalarial activity against Plasmodium berghei ANKA NK65 infected in Swiss Webster mouse assessed as complete reduction of parasitemia level at 50 mg/kg, po bid administered for 4 days measured 24 hrs after last dose by light microscopic analysis; format: functional, organism-based; set-up: dose 50 mg/kg
Plasmodium berghei ANKA [18] = assay: Antimalarial activity against Plasmodium berghei ANKA NK65 infected in Swiss Webster mouse assessed as complete reduction of parasitemia level at 100 mg/kg, po qd administered for 4 days measured 24 hrs after last dose by light microscopic analysis; format: functional, organism-based; set-up: dose 100 mg/kg
Procedure, shortened: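 Female Swiss Webster mice, 8-10 weeks old (20-22 g), infected intraperitoneally with 2 × 10^7 P. berghei NK65 ANKA-infected erythrocytes. Oral doses in CMC vehicle (200 μL), first given 3 h post-infection, then at 24, 48 and 72 h. Parasitemia followed daily from 24 h by light microscopy at 1000× oil immersion, counting ≥10 fields of >100 erythrocytes. Mice losing ≥20% body weight were euthanized.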

Rattus norvegicus [19] = assay: Terminal elimination half life in Sprague-Dawley rat at 1 mg/kg, iv by LC-MS analysis; format: ADME, organism-based; set-up: dose 1 mg/kg, route intravenous; conditions: in vivo; procedure, shortened: as §2
Rattus norvegicus [20] = assay: Oral bioavailability in Sprague-Dawley rat at 20.1 mg/kg by LC-MS analysis; format: ADME, organism-based; conditions: in vivo; procedure, shortened: as §3

SMILES	Activity (Plasmodium berghei ANKA [1])	Cmax [2] [µM]	Vdss (Rattus norvegicus [3]) [L/kg]	beta t1/2 (Rattus norvegicus [4]) [h]	AUC(0-inf) [5] [µM·h]	beta t1/2 (Rattus norvegicus [6]) [h]	Vdss (Rattus norvegicus [7]) [L/kg]	half-life [8] [h]	bioavailability [9] [%]	beta t1/2 (Rattus norvegicus [10]) [h]	Vdss (Rattus norvegicus [11]) [L/kg]	ED50 [12] [mg/kg]	AUC (Rattus norvegicus [13]) [µM·min]	Cmax (Rattus norvegicus [14]) [µM]	Vdss (Rattus norvegicus [15]) [L/kg]	beta t1/2 (Rattus norvegicus [16]) [h]	Activity (Plasmodium berghei ANKA [17])	Activity (Plasmodium berghei ANKA [18])	beta t1/2 (Rattus norvegicus [19]) [h]	F (Rattus norvegicus [20]) [%]
Cc1cc(Nc2cc(F)c(C(F)(F)F)c(F)c2)n2ncnc2n1	inactive	34.3	0.4	1.6	1250	4.5	0.5	17.6	> 100	–	–	–	–	–	–	–	–	–	–	–
Cc1cc(Nc2ccc(S(F)(F)(F)(F)F)cc2)n2ncnc2n1	–	–	–	–	–	–	–	–	–	14.5	1.4	17	101693	31	1.5	33	inactive	inactive	11.4	> 100
